Experimental data collected from several papers.
Compare with care: the assays were run in different laboratories.
DPP9: Dipeptidyl peptidase 9 (DPP9, Homo sapiens, UniProt Q86TI2)
USP14: Ubiquitin carboxyl-terminal hydrolase 14 (USP14, Homo sapiens, UniProt P54578)
Genome polyprotein protease: Genome polyprotein, protease (ZIKV, UniProt A0A024B7W1)
Cacna1b: Voltage-dependent N-type calcium channel subunit alpha-1B (Cacna1b, Rattus norvegicus, UniProt Q02294)
CCR2: C-C chemokine receptor type 2 (CCR2, Homo sapiens, UniProt P41597)
CTSB: Cathepsin B (CTSB, Homo sapiens, UniProt P07858)

SMILES	target	assay	setting	inhibition [%]
C#Cc1n[nH]c2c(-c3cn([C@@H](C)c4ccccc4)c(=O)[nH]c3=O)cc(F)cc12	Dual specificity protein kinase CLK3 (CLK3, Homo sapiens, UniProt P49761)	enzyme activity, inhibitor	0.1 µM	-0.8
CN(C)C(=O)COC(=O)Cc1ccc(OC(=O)c2ccc(NC(=N)N)cc2)cc1	DPP9	enzyme activity, inhibitor	10 µM	18
Cn1c(=O)c2ncnnc2n(C)c1=O	USP14	enzyme activity, inhibitor	17 µM	96
Oc1cc(O)c2c(c1)O[C@H](c1cc(O)c(O)c(O)c1)[C@H](O)C2	Genome polyprotein protease	enzyme activity, inhibitor, FRET	100 µM, pH 7	7
O=C1N=C(N2CCCCN2)S/C1=C\c1ccc(F)cc1O	5-hydroxytryptamine receptor 7 (HTR7, Homo sapiens, UniProt P34969)	ligand displacement, radioligand	10 µM	< 10
O=C1c2c(O)cc(O)cc2O[C@H](c2cc(O)c(O)c(O)c2)[C@H]1O	Genome polyprotein protease	enzyme activity, inhibitor, FRET	100 µM, pH 7	23
COc1cc(Nc2ncc(F)c(Nc3ccc4c(n3)NC(=O)C(C)(C)O4)n2)cc(OC)c1OC	Mitogen-activated protein kinase kinase kinase kinase 1 (MAP4K1, Homo sapiens, UniProt Q92918)	binding, competition with immobilised ligand	10 µM	70
c1ccc(C(NCCNC(c2ccccc2)c2ccccc2)c2ccccc2)cc1	Cacna1b	cell-free assay	10 µM	-6
Cc1ncc(C)n2nc(/C=C/c3nc(N4CCCC4)cc(N4CCOCC4)n3)nc12	CCR2	cell-free assay	10 µM	10
N=C(N)c1ccc2cc(OC(=O)c3ccc(N=C(N)N)cc3)ccc2c1	CTSB	enzyme activity, inhibitor	10 µM	48
O=c1cc(-c2ccccc2)oc2cc(O)cc(O)c12	Genome polyprotein protease	enzyme activity, inhibitor, FRET	100 µM, pH 7	19
CCOC(=O)c1ccc(OC(=O)CCCCCNC(=N)N)cc1	USP14	enzyme activity, inhibitor	10 µM	1
CC(C)C[C@H](NC(=O)[C@H](Cc1ccccc1)NC(=O)c1cnccn1)B(O)O	Suppressor of tumorigenicity 14 protein (ST14, Homo sapiens, UniProt Q9Y5Y6)	cell-free assay, inhibitor	33 µM	51.5
Cn1c(=O)c2c(ncn2C)n(C)c1=O	Genome polyprotein protease	enzyme activity, inhibitor, FRET	100 µM, pH 7	6
C#Cc1n[nH]c2c(-c3cn([C@@H](C)c4ccccn4)c(=O)[nH]c3=O)cc(F)cc12	Cyclin-dependent kinase 8, with cyclin C (CDK8, Homo sapiens, UniProt P49336)	enzyme activity, inhibitor	0.1 µM	-1.7
CC(C)N1CCC[C@H]1CNC(=O)c1cn(C2CCCC2)c(=O)c2c1c1ccccc1n2C	Cacna1b	ligand displacement, radioligand	10 µM	2
CCN(CC)CCCC[C@H](NC(=O)[C@H](CC(C)C)NC(=O)[C@H](C)NC(=O)[C@H](Cc1ccccc1)NC(=O)c1ccc(C(C)(C)C)cc1)C(=O)N[C@@H](CO)C(=O)OC	C-X-C chemokine receptor type 2 (CXCR2, Homo sapiens, UniProt P25025)	ligand displacement, radioligand	10 µM	-12
Cn1cc(-c2cccc(N3CCc4c(sc5c4CC(C)(C)C5)C3=O)c2CO)cc(Nc2ccncn2)c1=O	MAP kinase-activated protein kinase 3 (MAPKAPK3, Homo sapiens, UniProt Q16644)	enzyme activity, inhibitor	1 µM	4
CC(C)Cn1cnc2c(N)nc3ccccc3c21	Alpha-1A adrenergic receptor (Adra1a, Rattus norvegicus, UniProt P43140)	ligand displacement, radioligand	10 µM	65
CC(C)C[C@H](NC(=O)[C@H]1O[C@@H]1C(=O)O)C(=O)NCCCCN=C(N)N	CTSB	enzyme activity, inhibitor	500 pM	32
O=C(Nc1cccnn1)N1CCN([C@@H]2CCOc3cc(C(F)(F)F)ccc32)CC1	CCR2	cell-free assay	20 µM	-9
O=c1c(O)c(-c2ccc(O)c(O)c2)oc2cc(O)cc(O)c12	Genome polyprotein protease	enzyme activity, inhibitor	200 µM, pH 8.5	100
N#Cc1ccc(NCCNCC(=O)N2N=CCC2C#N)nc1 (stereo not drawn)	DPP9	enzyme activity, inhibitor	1 µM	49
O=c1c(O)c(-c2ccc(O)c(O)c2)oc2cc(O)cc(O)c12	Genome polyprotein protease	enzyme activity, inhibitor, FRET	100 µM, pH 7	37
